From ChEMBL document CHEMBL2321735, “Synthesis and biological evaluation of halogenated curcumin analogs as potential nuclear receptor selective agonists” (Bioorg Med Chem, 2013) come the findings set out here.

Experiment [1] has as its target T1, Vitamin D3 receptor (Homo sapiens) (UniProt P11473).
T1 sequence (whole entry): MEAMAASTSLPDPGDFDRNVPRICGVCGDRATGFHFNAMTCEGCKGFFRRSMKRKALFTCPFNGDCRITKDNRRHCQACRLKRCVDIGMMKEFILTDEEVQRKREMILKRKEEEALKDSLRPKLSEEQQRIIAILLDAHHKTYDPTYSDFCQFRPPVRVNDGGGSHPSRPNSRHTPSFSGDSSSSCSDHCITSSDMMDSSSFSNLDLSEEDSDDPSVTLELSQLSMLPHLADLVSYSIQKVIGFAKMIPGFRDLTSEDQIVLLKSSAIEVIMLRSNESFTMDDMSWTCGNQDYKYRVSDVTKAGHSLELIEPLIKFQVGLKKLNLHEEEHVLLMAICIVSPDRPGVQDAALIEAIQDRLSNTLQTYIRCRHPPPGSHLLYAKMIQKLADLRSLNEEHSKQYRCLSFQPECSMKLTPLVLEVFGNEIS
Put plainly: Agonist activity at human VDR expressed in human HCT116 cells co-expressing VDRE assessed as XDR3 transcriptional activity at 20 to 40 uM after 24 hrs by luciferase reporter gene assay. Format: cell-based. To be noted: HCT-116. In a few lines: (§1)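 HCT-116 cells were transfected with a firefly luciferase plasmid holding two copies of the CYP3A4 XDR3 VDRE, plus a Renilla control. From 18 h post-transfection they were exposed to 3.75 x 10^-5 M compound, 10^-10 M 1,25D or DMSO in complete medium for 24 h. Dual-luciferase firefly/Renilla ratio. Three independent experiments, triplicate wells, mean ± SD.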
For orientation: A reporter such as luciferase makes a cellular process visible.

Experiment [2] concerns the target T1, Vitamin D3 receptor (Homo sapiens). Put plainly: Agonist activity at human VDR expressed in human HCT116 cells assessed as CYP24A1 transcriptional activity at 20 to 40 uM after 24 hrs by luciferase reporter gene assay. It counts as cell-based. To be noted: HCT-116. The method, boiled down:
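HCT-116 cells (DMEM, 10% FBS, 37 °C, 5% CO2) plated at 90,000 cells/well ~24 h before transfection with a firefly luciferase reporter carrying the natural human CYP24A1 promoter (2 VDREs) plus Renilla control. Treated 18 h after transfection with 3.75 x 10^-5 M compound, 10^-10 M 1,25D or DMSO for 24 h. Read-out is dual luciferase, firefly/Renilla x10,000. Triplicate wells.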

Experiment [3] shares this target. In words: Agonist activity at human VDR expressed in human HCT116 cells assessed as induction of recruitment of DRIP205 at 20 to 40 uM after 24 hrs by mammalian two hybrid system based luciferase reporter gene assay. It counts as cell-based. The note with it: HCT-116. The method, boiled down:
(§2)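 M2H in HCT-116 used a VDR-AD prey with an SRC-1-BD or DRIP205-BD bait (50 ng each), 250 ng pFR-luc and 20 ng pRL-null per well. Cells were treated with 3.75 x 10^-5 M compound, 10^-10 M 1,25D or DMSO for 24 h. Firefly luciferase was normalized to Renilla. Duplicate experiments, triplicate samples, SD.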

Experiment [4] has as its target T2, Retinoic acid receptor RXR-alpha (Homo sapiens) (UniProt P19793).
T2 sequence (whole entry): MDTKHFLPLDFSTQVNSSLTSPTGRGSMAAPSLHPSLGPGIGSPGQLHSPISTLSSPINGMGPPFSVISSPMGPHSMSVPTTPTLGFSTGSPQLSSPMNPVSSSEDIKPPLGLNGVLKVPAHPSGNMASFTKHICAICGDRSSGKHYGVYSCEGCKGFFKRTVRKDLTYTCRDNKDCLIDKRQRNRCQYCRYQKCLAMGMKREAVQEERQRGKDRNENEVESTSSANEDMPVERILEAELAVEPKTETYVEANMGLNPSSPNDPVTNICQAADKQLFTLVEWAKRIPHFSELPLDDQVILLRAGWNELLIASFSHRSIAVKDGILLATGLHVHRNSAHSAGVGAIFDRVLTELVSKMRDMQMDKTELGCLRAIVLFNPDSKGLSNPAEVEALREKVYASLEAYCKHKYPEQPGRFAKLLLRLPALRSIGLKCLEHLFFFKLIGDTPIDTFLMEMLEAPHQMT
Put plainly: Induction of RXRalpha-AD/RXRalpha-BD (unknown origin) homodimerization expressed in human HCT116 cells at 20 to 40 uM after 24 hrs by luciferase reporter gene assay. It counts as cell-based. To be noted: HCT-116. In a few lines: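 RXR–RXR homodimerization was measured by M2H in HCT-116 cells transfected with RXRα-AD prey, RXRα-BD bait, pFR-luc and Renilla control. […] Firefly luciferase was normalized to Renilla. Three independent experiments, triplicate samples, SD.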

For experiment [5], the target named is T1, Vitamin D3 receptor (Homo sapiens). Put plainly: Agonist activity at human VDR expressed in human HCT116 cells assessed as induction of recruitment of SRC-1 at 20 to 40 uM after 24 hrs by mammalian two hybrid system based luciferase reporter gene assay. Format: cell-based. The note with it: HCT-116. The method, boiled down: as §2
Another experiment addresses T3, Vitamin D3 receptor (Homo sapiens, UniProt P11473).
T3 sequence (P11473 whole entry): T1 sequence (whole entry)
In words: Agonist activity at human VDR expressed in human HCT116 cells co-expressing VDRE assessed as XDR3 transcriptional activity after 24 hrs by luciferase reporter gene assay. Format: cell-based, HCT-116. In a few lines: as §1

The structures appear in SMILES notation. Active and inactive are the calls of the source. The calls are words filed in the database; no cut-off is given here.

Turning to `O=C(/C=C(\O)CCc1ccc(O)cc1F)CCc1ccc(O)cc1F`, the result in experiment [1] and in experiment [2] was inactive.
For `COc1cc(/C=C/C(=O)/C=C(O)/C=C/c2cc(Br)c(O)c(OC)c2)cc(Br)c1O`, the outcome in experiment [1], in experiment [3], in experiment [2], in experiment [4] and in experiment [5] was Active.
As usually defined, the EC50 is the concentration giving half of the maximal effect. For the molecule `COc1cc(/C=C/C(=O)CC(=O)/C=C/c2ccc(O)c(OC)c2)ccc1O` [CURCUMIN], the result in experiment [3], in experiment [2] and in experiment [5] was Active. In addition, the EC50 at Vitamin D3 receptor was 20 µM.
Regarding `O=C(/C=C(O)/C=C/c1ccc(O)c(Br)c1)/C=C/c1ccc(O)c(Br)c1`, the result in experiment [1], in experiment [2] and in experiment [4] was Active.
`COc1cc(CCC(=O)/C=C(\O)CCc2ccc(O)c(OC)c2)ccc1O`: in experiment [1], the outcome was Active.
Same read-out and setting: in the case of `COc1cc(/C=C/C(=O)/C=C(O)/C=C/c2cc(F)c(O)c(OC)c2)cc(F)c1O` it was “Active”.
As for `O=C(/C=C(O)/C=C/c1ccc(O)cc1F)/C=C/c1ccc(O)cc1F`, the result in experiment [1] and in experiment [2] was inactive.
Regarding `COc1cc(CCC(=O)/C=C(\O)CCc2cc(F)c(O)c(OC)c2)cc(F)c1O`, the result in experiment [1] and in experiment [2] was inactive.
For `COc1cc(/C=C/C(=O)/C=C(O)/C=C/c2cc(Cl)c(O)c(OC)c2)cc(Cl)c1O`, the outcome in experiment [1], in experiment [2] and in experiment [4] was Active.
In the case of `O=C(/C=C(O)/C=C/c1ccc(O)c(OC(F)(F)F)c1)/C=C/c1ccc(O)c(OC(F)(F)F)c1`, the result in experiment [1], in experiment [3], in experiment [2], in experiment [4] and in experiment [5] was Active.
As for `COc1cc(/C=C/C(=O)/C=C(O)/C=C/c2cc(I)c(O)c(OC)c2)cc(I)c1O`, the result in experiment [1], in experiment [3], in experiment [2], in experiment [4] and in experiment [5] was Active.
Take `O=C(/C=C(O)/C=C/c1ccc(O)c(Cl)c1)/C=C/c1ccc(O)c(Cl)c1`: the result in experiment [1], in experiment [2] and in experiment [4] was Active.
